Source: ChEMBL document CHEMBL1145439, “Fluorine-18-labeled benzamide analogues for imaging the sigma2 receptor status of solid tumors with positron emission tomography” (J Med Chem, 2007)
Values belong to the compound of their own block, whether it stands above or below them.

Columns and labels:
[1] = Tumor to fat ratio of the drug in mouse EMT6 tumor bearing BALB/c mouse at 10 to 20 uCi after 2 hrs; format: ADME
Summary of the method: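 Tumor-bearing female Balb/c mice (EMT-6 s.c. allograft, ~0.2 cm3) given 10-20 µCi 18F tracer in saline i.v. via tail vein; ≥4 per group; killed 120 min later. Tissues weighed and gamma-counted; ratio = tumor %ID/g divided by that organ's %ID/g.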

Blood [2] = experiment: Biodistribution in blood of mouse EMT6 tumor bearing BALB/c mouse at 10 to 20 uCi after 5 mins; format: ADME, organism-based; settings: in vivo
Summary of the method: (§1)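 EMT-6 cells (5×10^5 in 100 µL PBS) implanted s.c. in scapular region of female Balb/c mice (~2 months, 17-22 g); studied 7-10 days later at ~0.2 cm3 tumor. 18F tracer 10-20 µCi in 100-150 µL saline via tail vein; ≥4 mice per time point; tissue removed at sacrifice, weighed, gamma-counted; %ID/g calculated.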

Blood [3] = experiment: Biodistribution in blood of mouse EMT6 tumor bearing BALB/c mouse at 10 to 20 uCi after 30 mins; format: ADME, organism-based; settings: in vivo, 0.5 h; summary of the method: as §1
Blood [4] = experiment: Biodistribution in blood of mouse EMT6 tumor bearing BALB/c mouse at 10 to 20 uCi after 60 mins; format: ADME, organism-based; settings: in vivo, 1 h; summary of the method: as §1
Blood [5] = experiment: Biodistribution in blood of mouse EMT6 tumor bearing BALB/c mouse at 10 to 20 uCi after 120 mins; format: ADME, organism-based; settings: in vivo, 2 h; summary of the method: as §1
Lung [6] = experiment: Biodistribution in lung of mouse EMT6 tumor bearing BALB/c mouse at 10 to 20 uCi after 5 mins; format: ADME, organism-based; settings: in vivo; summary of the method: as §1
Lung [7] = experiment: Biodistribution in lung of mouse EMT6 tumor bearing BALB/c mouse at 10 to 20 uCi after 30 mins; format: ADME, organism-based; settings: in vivo, 0.5 h; summary of the method: as §1
Lung [8] = experiment: Biodistribution in lung of mouse EMT6 tumor bearing BALB/c mouse at 10 to 20 uCi after 60 mins; format: ADME, organism-based; settings: in vivo, 1 h; summary of the method: as §1
Lung [9] = experiment: Biodistribution in lung of mouse EMT6 tumor bearing BALB/c mouse at 10 to 20 uCi after 120 mins; format: ADME, organism-based; settings: in vivo, 2 h; summary of the method: as §1
Liver [10] = experiment: Biodistribution in liver of mouse EMT6 tumor bearing BALB/c mouse at 10 to 20 uCi after 5 mins; format: ADME, organism-based; settings: in vivo; summary of the method: as §1
Liver [11] = experiment: Biodistribution in liver of mouse EMT6 tumor bearing BALB/c mouse at 10 to 20 uCi after 30 mins; format: ADME, organism-based; settings: in vivo, 0.5 h; summary of the method: as §1
Liver [12] = experiment: Biodistribution in liver of mouse EMT6 tumor bearing BALB/c mouse at 10 to 20 uCi after 60 mins; format: ADME, organism-based; settings: in vivo, 1 h; summary of the method: as §1
Liver [13] = experiment: Biodistribution in liver of mouse EMT6 tumor bearing BALB/c mouse at 10 to 20 uCi after 120 mins; format: ADME, organism-based; settings: in vivo, 2 h; summary of the method: as §1
Kidney [14] = experiment: Biodistribution in kidney of mouse EMT6 tumor bearing BALB/c mouse at 10 to 20 uCi after 5 mins; format: ADME, organism-based; settings: in vivo; summary of the method: as §1
Kidney [15] = experiment: Biodistribution in kidney of mouse EMT6 tumor bearing BALB/c mouse at 10 to 20 uCi after 30 mins; format: ADME, organism-based; settings: in vivo, 0.5 h; summary of the method: as §1
Kidney [16] = experiment: Biodistribution in kidney of mouse EMT6 tumor bearing BALB/c mouse at 10 to 20 uCi after 60 mins; format: ADME, organism-based; settings: in vivo, 1 h; summary of the method: as §1
Kidney [17] = experiment: Biodistribution in kidney of mouse EMT6 tumor bearing BALB/c mouse at 10 to 20 uCi after 120 mins; format: ADME, organism-based; settings: in vivo, 2 h; summary of the method: as §1
Muscle tissue [18] = experiment: Biodistribution in muscle of EMT6 tumor bearing BALB/c mouse at 10 to 20 uCi after 5 mins; format: ADME, organism-based; settings: in vivo; summary of the method: as §1
Muscle tissue [19] = experiment: Biodistribution in muscle of mouse EMT6 tumor bearing BALB/c mouse at 10 to 20 uCi after 30 mins; format: ADME, organism-based; settings: in vivo, 0.5 h; summary of the method: as §1
Muscle tissue [20] = experiment: Biodistribution in muscle of mouse EMT6 tumor bearing BALB/c mouse at 10 to 20 uCi after 60 mins; format: ADME, organism-based; settings: in vivo, 1 h; summary of the method: as §1
Muscle tissue [21] = experiment: Biodistribution in muscle of mouse EMT6 tumor bearing BALB/c mouse at 10 to 20 uCi after 120 mins; format: ADME, organism-based; settings: in vivo, 2 h; summary of the method: as §1
Adipose tissue [22] = experiment: Biodistribution in fat of mouse EMT6 tumor bearing BALB/c mouse at 10 to 20 uCi after 5 mins; format: ADME, organism-based; settings: in vivo; summary of the method: as §1
Adipose tissue [23] = experiment: Biodistribution in fat of mouse EMT6 tumor bearing BALB/c mouse at 10 to 20 uCi after 30 mins; format: ADME, organism-based; settings: in vivo, 0.5 h; summary of the method: as §1
Adipose tissue [24] = experiment: Biodistribution in fat of mouse EMT6 tumor bearing BALB/c mouse at 10 to 20 uCi after 60 mins; format: ADME, organism-based; settings: in vivo, 1 h; summary of the method: as §1
Adipose tissue [25] = experiment: Biodistribution in fat of mouse EMT6 tumor bearing BALB/c mouse at 10 to 20 uCi after 120 mins; format: ADME, organism-based; settings: in vivo, 2 h; summary of the method: as §1
Heart [26] = experiment: Biodistribution in heart of mouse EMT6 tumor bearing BALB/c mouse at 10 to 20 uCi after 5 mins; format: ADME, organism-based; settings: in vivo; summary of the method: as §1
Heart [27] = experiment: Biodistribution in heart of mouse EMT6 tumor bearing BALB/c mouse at 10 to 20 uCi after 30 mins; format: ADME, organism-based; settings: in vivo, 0.5 h; summary of the method: as §1
Heart [28] = experiment: Biodistribution in heart of mouse EMT6 tumor bearing BALB/c mouse at 10 to 20 uCi after 60 mins; format: ADME, organism-based; settings: in vivo, 1 h; summary of the method: as §1
Heart [29] = experiment: Biodistribution in heart of EMT6 tumor bearing BALB/c mouse at 10 to 20 uCi after 120 mins; format: ADME, organism-based; settings: in vivo, 2 h; summary of the method: as §1
Brain [30] = experiment: Biodistribution in brain of EMT6 tumor bearing BALB/c mouse at 10 to 20 uCi after 5 mins; format: ADME, organism-based; settings: in vivo; summary of the method: as §1
Brain [31] = experiment: Biodistribution in brain of EMT6 tumor bearing BALB/c mouse at 10 to 20 uCi after 30 mins; format: ADME, organism-based; settings: in vivo, 0.5 h; summary of the method: as §1
Brain [32] = experiment: Biodistribution in brain of EMT6 tumor bearing BALB/c mouse at 10 to 20 uCi after 60 mins; format: ADME, organism-based; settings: in vivo, 1 h; summary of the method: as §1
Brain [33] = experiment: Biodistribution in brain of mouse EMT6 tumor bearing BALB/c mouse at 10 to 20 uCi after 120 mins; format: ADME, organism-based; settings: in vivo, 2 h; summary of the method: as §1
Bone [34] = experiment: Biodistribution in bone of mouse EMT6 tumor bearing BALB/c mouse at 10 to 20 uCi after 5 mins; format: ADME, organism-based, Bone element; settings: in vivo; summary of the method: as §1
Bone [35] = experiment: Biodistribution in bone of mouse EMT6 tumor bearing BALB/c mouse at 10 to 20 uCi after 30 mins; format: ADME, organism-based, Bone element; settings: in vivo, 0.5 h; summary of the method: as §1
Bone [36] = experiment: Biodistribution in bone of mouse EMT6 tumor bearing BALB/c mouse at 10 to 20 uCi after 60 mins; format: ADME, organism-based, Bone element; settings: in vivo, 1 h; summary of the method: as §1
Bone [37] = experiment: Biodistribution in bone of mouse EMT6 tumor bearing BALB/c mouse at 10 to 20 uCi after 120 mins; format: ADME, organism-based, Bone element; settings: in vivo, 2 h; summary of the method: as §1
EMT6 [38] = experiment: Biodistribution in tumor of mouse EMT6 tumor bearing BALB/c mouse at 10 to 20 uCi after 5 mins; format: ADME, organism-based; settings: emt6, 5 min; summary of the method: as §1
EMT6 [39] = experiment: Biodistribution in tumor of EMT6 tumor bearing BALB/c mouse 10 to 20 uCi after 30 mins; format: ADME, organism-based; settings: emt6, 0.5 h; summary of the method: as §1
EMT6 [40] = experiment: Biodistribution in tumor of mouse EMT6 tumor bearing BALB/c mouse at 10 to 20 uCi after 60 mins; format: ADME, organism-based; settings: emt6, 1 h; summary of the method: as §1
EMT6 [41] = experiment: Biodistribution in tumor of mouse EMT6 tumor bearing BALB/c mouse at 10 to 20 uCi after 120 mins; format: ADME, organism-based; settings: emt6, 2 h; summary of the method: as §1
[42] = Decrease in tumor to muscle ratio of the drug in mouse EMT6 tumor bearing BALB/c mouse after 1 hr in presence of YUN-143; format: ADME; parameters: scale not given: the % may be the effect or the level left
Summary of the method: (§2)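 Blocking: 18F tracer coinjected i.v. with 1 mg/kg cold YUN-143 (σ1/σ2 ligand) into EMT-6 tumor-bearing female Balb/c mice; sacrificed at 60 min; tumor/muscle and tumor/fat ratios from %ID/g of gamma-counted tissues.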

[43] = Decrease in tumor to fat ratio of the drug in mouse EMT6 tumor bearing BALB/c mouse after 1 hr in presence of YUN-143; format: ADME; parameters: scale not given: the % may be the effect or the level left; summary of the method: as §2
[44] = Displacement of [3H]DTG from sigma 2 receptor in rat liver membrane after 120 mins; format: cell membranes
Summary of the method: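 Rat liver membranes (~300 µg protein) incubated with ~5 nM [3H]DTG plus 1 µM (+)-pentazocine to mask σ1 sites, 120 min at room temperature; 10 µM haloperidol defines nonspecific binding; filtration and scintillation counting. One-site nonlinear regression IC50, converted to Ki by Cheng-Prusoff; mean ± SEM.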

[45] = Selectivity for rat liver sigma 2 receptor over guinea pig brain sigma 1 receptor

- Ratio [1]: 8
- Drug uptake (Blood [2]): 2.49 % ID/g
- Drug uptake (Blood [3]): 1.16 % ID/g
- Drug uptake (Blood [4]): 0.56 % ID/g
- Drug uptake (Blood [5]): 0.35 % ID/g
- Drug uptake (Lung [6]): 10.26 % ID/g
- Drug uptake (Lung [7]): 2.36 % ID/g
- Drug uptake (Lung [8]): 0.88 % ID/g
- Drug uptake (Lung [9]): 0.43 % ID/g
- Drug uptake (Liver [10]): 23.33 % ID/g
- Drug uptake (Liver [11]): 10.51 % ID/g
- Drug uptake (Liver [12]): 4.14 % ID/g
- Drug uptake (Liver [13]): 2.05 % ID/g
- Drug uptake (Kidney [14]): 29.18 % ID/g
- Drug uptake (Kidney [15]): 6.86 % ID/g
- Drug uptake (Kidney [16]): 2.51 % ID/g
- Drug uptake (Kidney [17]): 0.87 % ID/g
- Drug uptake (Muscle tissue [18]): 1.86 % ID/g
- Drug uptake (Muscle tissue [19]): 0.7 % ID/g
- Drug uptake (Muscle tissue [20]): 0.34 % ID/g
- Drug uptake (Muscle tissue [21]): 0.24 % ID/g
- Drug uptake (Adipose tissue [22]): 1.95 % ID/g
- Drug uptake (Adipose tissue [23]): 0.59 % ID/g
- Drug uptake (Adipose tissue [24]): 0.22 % ID/g
- Drug uptake (Adipose tissue [25]): 0.08 % ID/g
- Drug uptake (Heart [26]): 3.73 % ID/g
- Drug uptake (Heart [27]): 1.15 % ID/g
- Drug uptake (Heart [28]): 0.55 % ID/g
- Drug uptake (Heart [29]): 0.27 % ID/g
- Drug uptake (Brain [30]): 0.76 % ID/g
- Drug uptake (Brain [31]): 0.27 % ID/g
- Drug uptake (Brain [32]): 0.18 % ID/g
- Drug uptake (Brain [33]): 0.12 % ID/g
- Drug uptake (Bone [34]): 2.49 % ID/g
- Drug uptake (Bone [35]): 0.96 % ID/g
- Drug uptake (Bone [36]): 0.55 % ID/g
- Drug uptake (Bone [37]): 0.45 % ID/g
- Drug uptake (EMT6 [38]): 3.67 % ID/g
- Drug uptake (EMT6 [39]): 2.54 % ID/g
- Drug uptake (EMT6 [40]): 1.14 % ID/g
- Drug uptake (EMT6 [41]): 0.64 % ID/g
- Activity [42]: 50%
- Activity [43]: 50%
Structure (SMILES): COc1cc2c(cc1OC)CN(CCCCNC(=O)c1cc(C)ccc1OCC[18F])CC2

- Ki [44]: 102 nM
- Ratio Ki [45]: 222
Structure (SMILES): COc1cc2c(cc1OC)CN(CCNC(=O)c1cc(C)ccc1OCCF)CC2

- Ki [44]: 1.06 nM
Structure (SMILES): COc1cc2c(cc1OC)CN(CCCCNC(=O)c1cc(I)ccc1OCCF)CC2
